Measured values published in ChEMBL document CHEMBL5724801, “EUbOPEN Chemogenomics Library - Multiplex” (2024).
Values joined by “and” are separate entries in the source; they are usually repeats but may differ in a detail not shown here. Identical values can stand only once.

test system: Fibroblast; experiment: Multiplex assay against human fibroblast; format: toxicity, cell-based; details: 12 h, 1 µM, compound concentration 1 uM
Summary of the method: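 Live cells were stained at seeding with Hoechst33342, BioTracker Green Microtubule Cytoskeleton Dye, MitoTracker Red and Annexin V Alexa Fluor 680, then imaged on a CQ1 microscope at 37°C and 5% CO2 after compound addition. CellPathfinder machine-learning gating split cells into Hoechst high-intensity objects or normal cells. Normal cells were split into healthy, pyknosed or fragmented nuclei, and pyknosed cells into mitotic or apoptotic. Tubulin, mitochondrial-mass and membrane-permeability phenotypes are per cents of healthy-nucleus cells.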

Compound	Population Apoptotic (%)	Population Fragmented Nuclei (%)	Population Healthy Nuclei (%)	Population Hoechst High Intensity Objects (%)	Population Membrane Permeable-Phenotype (%)	Population Mitochondria Different-Phenotype (%)	Population Normal (%)	Population Pyknosed Nuclei (%)	Total Cell Count	Population Mitotic Cells (%)
CC(C)CNc1nc(N2CCN(CC3CCCOC3)CC2)ncc1C(=O)NCc1ccccc1 (stereo not drawn)	34% and 80.22%	39.83% and 19.74%	17.8% and 20.39%	0%	9.52% and 19.35%	9.52% and 6.45%	100%	42.37% and 59.87%	118 and 152	
OCCCNc1cc(-c2ccnc(Nc3cccc(Cl)c3)n2)ccn1	58% and 50%	15% and 21%	66% and 53%	4% and 6%	0% and 5%	9% and 13%	95% and 93%	18% and 24%	139 and 138	41% and 50%

same assay, conditions: 12 h, 1 µM, compound concentration 1 uM

Compound	Population Tubulin-Different-Phenotype (%)
OCCCNc1cc(-c2ccnc(Nc3cccc(Cl)c3)n2)ccn1	52% and 47%

same assay, conditions: 12 h, 10 µM, compound concentration 10 uM

Compound	Population Apoptotic (%)	Population Fragmented Nuclei (%)	Population Healthy Nuclei (%)	Population Hoechst High Intensity Objects (%)	Population Mitochondria Different-Phenotype (%)	Population Normal (%)	Population Pyknosed Nuclei (%)	Population Tubulin-Different-Phenotype (%)	Total Cell Count	Population Membrane Permeable-Phenotype (%)
CC(C)CNc1nc(N2CCN(CC3CCCOC3)CC2)ncc1C(=O)NCc1ccccc1 (stereo not drawn)	39.68% and 87.25%	33.58% and 21.43%	19.4% and 12.34%	0%	57.69% and 63.16%	100%	47.01% and 66.23%	57.69% and 94.74%	134 and 154	
OCCCNc1cc(-c2ccnc(Nc3cccc(Cl)c3)n2)ccn1	61% and 52%	38% and 65%	44% and 24%	10% and 6%	25% and 11%	89% and 93%	17% and 9%	88% and 84%	136 and 227	9% and 20%

same assay, conditions: 12 h, 10 µM, compound concentration 10 uM

Compound	Population Mitotic Cells (%)
OCCCNc1cc(-c2ccnc(Nc3cccc(Cl)c3)n2)ccn1	38% and 47%

same assay, conditions: 24 h, 1 µM, compound concentration 1 uM

Compound	Population Apoptotic (%)	Population Healthy Nuclei (%)	Population Hoechst High Intensity Objects (%)	Population Membrane Permeable-Phenotype (%)	Population Mitochondria Different-Phenotype (%)	Population Normal (%)	Population Pyknosed Nuclei (%)	Population Tubulin-Different-Phenotype (%)	Total Cell Count	Population Fragmented Nuclei (%)
CC(C)CNc1nc(N2CCN(CC3CCCOC3)CC2)ncc1C(=O)NCc1ccccc1 (stereo not drawn)	32.61% and 81.58%	30.28% and 37.59%	0%	9.09% and 24.53%	24.24% and 15.09%	100%	42.2% and 53.9%	39.39% and 67.92%	109 and 141	
OCCCNc1cc(-c2ccnc(Nc3cccc(Cl)c3)n2)ccn1	56% and 46%	65% and 48%	2% and 3%	1% and 6%	20% and 10%	97% and 96%	17% and 22%	60% and 55%	136 and 139	16% and 29%

same assay, conditions: 24 h, 1 µM, compound concentration 1 uM

Compound	Population Mitotic Cells (%)
OCCCNc1cc(-c2ccnc(Nc3cccc(Cl)c3)n2)ccn1	43% and 53%

same assay, conditions: 24 h, 10 µM, compound concentration 10 uM

Compound	Population Apoptotic (%)	Population Fragmented Nuclei (%)	Population Healthy Nuclei (%)	Population Hoechst High Intensity Objects (%)	Population Mitochondria Different-Phenotype (%)	Population Mitotic Cells (%)	Population Normal (%)	Population Pyknosed Nuclei (%)	Population Tubulin-Different-Phenotype (%)	Total Cell Count
CC(C)CNc1nc(N2CCN(CC3CCCOC3)CC2)ncc1C(=O)NCc1ccccc1 (stereo not drawn)	59.65% and 72.31%	28.46% and 10.32%	27.69% and 47.74%	0%	58.33% and 47.3%	40.35% and 27.69%	100%	43.85% and 41.94%	66.67% and 87.84%	130 and 155
OCCCNc1cc(-c2ccnc(Nc3cccc(Cl)c3)n2)ccn1	80%	36% and 63%	42% and 27%	11% and 6%		20%	88% and 93%	20% and 9%	86% and 80%	138 and 218

same assay, conditions: 24 h, 10 µM, compound concentration 10 uM

Compound	Population Membrane Permeable-Phenotype (%)
OCCCNc1cc(-c2ccnc(Nc3cccc(Cl)c3)n2)ccn1	7% and 12%

same assay, conditions: 48 h, 1 µM, compound concentration 1 uM

Compound	Population Apoptotic (%)	Population Fragmented Nuclei (%)	Population Healthy Nuclei (%)	Population Hoechst High Intensity Objects (%)	Population Membrane Permeable-Phenotype (%)	Population Mitochondria Different-Phenotype (%)	Population Mitotic Cells (%)	Population Normal (%)	Population Pyknosed Nuclei (%)	Population Tubulin-Different-Phenotype (%)
CC(C)CNc1nc(N2CCN(CC3CCCOC3)CC2)ncc1C(=O)NCc1ccccc1 (stereo not drawn)	33.33% and 68.42%	15.25% and 14.4%	64.41% and 70.4%	0%	13.16% and 19.32%	36.84% and 19.32%	66.67% and 31.58%	100%	20.34% and 15.2%	35.53% and 67.05%
OCCCNc1cc(-c2ccnc(Nc3cccc(Cl)c3)n2)ccn1	46% and 37%	27% and 36%	47% and 30%	8% and 7%	1% and 5%	20% and 24%	53% and 62%	91% and 92%	25% and 32%	66% and 45%

same assay, conditions: 48 h, 1 µM, compound concentration 1 uM

Compound	Total Cell Count
CC(C)CNc1nc(N2CCN(CC3CCCOC3)CC2)ncc1C(=O)NCc1ccccc1 (stereo not drawn)	118 and 125
OCCCNc1cc(-c2ccnc(Nc3cccc(Cl)c3)n2)ccn1	136 and 132

same assay, conditions: 48 h, 10 µM, compound concentration 10 uM

Compound	Population Apoptotic (%)	Population Fragmented Nuclei (%)	Population Healthy Nuclei (%)	Population Hoechst High Intensity Objects (%)	Population Mitochondria Different-Phenotype (%)	Population Mitotic Cells (%)	Population Normal (%)	Population Pyknosed Nuclei (%)	Population Tubulin-Different-Phenotype (%)	Total Cell Count
CC(C)CNc1nc(N2CCN(CC3CCCOC3)CC2)ncc1C(=O)NCc1ccccc1 (stereo not drawn)	52.78% and 75%	19.46% and 17.61%	56.38% and 72.33%	0%	60.71% and 47.83%	47.22% and 25%	100%	24.16% and 10.06%	70.24% and 84.35%	149 and 159
OCCCNc1cc(-c2ccnc(Nc3cccc(Cl)c3)n2)ccn1	91% and 85%	39% and 58%	39% and 30%	14% and 6%	42% and 20%	8% and 14%	85% and 93%	21% and 11%	77% and 64%	134 and 192

same assay, conditions: 48 h, 10 µM, compound concentration 10 uM

Compound	Population Membrane Permeable-Phenotype (%)
OCCCNc1cc(-c2ccnc(Nc3cccc(Cl)c3)n2)ccn1	15% and 20%
